We go through two molecules from ChEMBL document CHEMBL4387702, “Design and synthesis novel di-carbonyl analogs of curcumin (DACs) act as potent anti-inflammatory agents against LPS-induced acute lung injury (ALI)” (Eur J Med Chem, 2019).

The term inhibition denotes the relative decrease from the control value, in per cent. Broadly, the MRT inf is a mean duration of stay, worked out from the concentration-time curve. One may read the AUC as concentration integrated over time. A low value points to low exposure. For orientation: Cmax means the maximum level reached in the sampled fluid or tissue. For orientation: AUC(0-t) means the area under the concentration-time curve up to a stated or last time point. A lower AUC(0-t) goes with less exposure.

Data set [1] relates to Mus musculus. Nature of the data set: Antiinflammatory activity in C57BL/6 mouse model of LPS-induced acute lung injury assessed as reduction in ICAM1 mRNA expression in lung tissue at 10 mg/kg, ip administered daily for one week prior to LPS challenge and measured after 6 hrs by TRIZOL reagent-based RT-qPCR analysis. Format: functional, organism-based. Put shortly:
(§1)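 Mouse ALI model with eight C57BL/6 mice per group. Compound was given at 10 mg/kg i.p. daily for one week; controls received 0.9% saline. LPS was instilled intratracheally at 5 mg/kg. Mice were euthanized with chloral hydrate 6 h later and lungs collected. Lung mRNA for each target was quantified by real-time qPCR.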
On the technique in general: Quantitative PCR measures a nucleic acid by following its amplification.

The target in data set [2] is MAP kinase p38 (Mus musculus) (UniProt P47811+O08911+Q9WUI1+Q9Z1B7). In words: Inhibition of LPS-induced p38 MAPK phosphorylation in ICR mouse RAW264.7 cells at 10 uM preincubated for 0.5 hrs followed by LPS challenge and measured after 30 mins by immunoblotting analysis. The format is cell-based. Put shortly: (§2)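 RAW 264.7 cells were pretreated with compound for 0.5 h and then stimulated with LPS for 30 min. Lysates were resolved on 10% or 12% SDS-PAGE and transferred to nitrocellulose. Membranes were blocked in TBS (pH 7.6) with 0.05% Tween 20 and 5% milk. Blots were probed for p-p38, p38, p-ERK, ERK, IκBα and GAPDH, detected with HRP secondaries and ECL.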

Data set [3] relates to Mus musculus. In words: Antiinflammatory activity in C57BL/6 mouse model of LPS-induced acute lung injury assessed as reduction in TNF-alpha mRNA expression in lung tissue at 10 mg/kg, ip administered daily for one week prior to LPS challenge and measured after 6 hrs by TRIZOL reagent-based RT-qPCR analysis. Format: functional, organism-based. In short, it runs like this: as §1

Data set [4] deals with RAW264.7. In words: Inhibition of MAPK/NFkappaB signaling in ICR mouse RAW264.7 cells assessed as reduction in LPS-induced TNF-alpha mRNA expression pretreated for 0.5 hrs followed by LPS challenge and measured after 40 mins by TRIZOL reagent-based RT-qPCR analysis. Format: cell-based. Put shortly:
(§3)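 RAW 264.7 cells were pretreated with compound for 0.5 h and then activated with LPS. Values were normalized to actin and expressed relative to the LPS group.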

For data set [5], the system named is Mus musculus. Nature of the data set: Antiinflammatory activity in C57BL/6 mouse model of LPS-induced acute lung injury assessed as reduction in lung wet/dry ratio at 10 mg/kg, ip administered daily for one week prior to LPS challenge and measured after 6 hrs. Format: functional, organism-based. In short, it runs like this: (§4)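 C57BL/6 mice (eight per group) received 10 mg/kg i.p. daily for one week; vehicle was 0.9% saline. They were then challenged with intratracheal LPS at 5 mg/kg and sacrificed 6 h later. Endpoints were lung wet/dry weight ratio and total and neutrophil cell counts in BALF, reported as mean ± SEM, n = 6.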

Data set [6] concerns Mus musculus. Nature of the data set: Antiinflammatory activity in C57BL/6 mouse model of LPS-induced acute lung injury assessed as reduction in IL-6 production in BALF at 10 mg/kg, ip administered daily for one week prior to LPS challenge and measured after 6 hrs by ELISA. Format: functional, organism-based. In short, it runs like this: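 In C57BL/6 mice (eight per group), compound was dosed at 10 mg/kg i.p. once daily for a week, with a 0.9% saline vehicle control. LPS 5 mg/kg was given intratracheally and animals were euthanized with chloral hydrate after 6 h. TNF-α and IL-6 in serum and BALF were measured by ELISA. Data are mean ± SEM, n = 6.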
On the technique in general: In an ELISA, binding on a coated surface is turned into a signal by an enzyme label.

Data set [7] has as its system RAW264.7. In words: Inhibition of LPS-induced ERK phosphorylation in ICR mouse RAW264.7 cells at 10 uM preincubated for 0.5 hrs followed by LPS challenge and measured after 30 mins by immunoblotting analysis. Format: cell-based. In short, it runs like this: as §2
The subject of data set [8] is Mus musculus. Nature of the data set: Antiinflammatory activity in C57BL/6 mouse model of LPS-induced acute lung injury assessed as reduction in total cell count in BALF at 10 mg/kg, ip administered daily for one week prior to LPS challenge and measured after 6 hrs. Format: functional, organism-based. Put shortly: as §4
Data set [9] concerns the target Transcription factor p65 (Mus musculus) (UniProt Q04207). In words: Inhibition of LPS-induced NFkappaB p65 nuclear translocation in ICR mouse RAW264.7 cells preincubated for 0.5 hrs followed by LPS challenge and measured after 40 mins by DAPI staining-based immunofluorescence microscopic analysis. Format: cell-based. Put shortly:
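RAW 264.7 cells were pretreated with compound for 0.5 h, then given LPS for 40 min (methods) or 45 min (legend). Cells were fixed with 4% paraformaldehyde and permeabilized in methanol. Anti-p65 (1:200) was applied overnight at 4 °C, then PE-conjugated secondary (1:200) for 2 h. Nuclei were stained with DAPI and cells viewed by fluorescence microscopy.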

Data set [10] relates to Mus musculus. Nature of the data set: Antiinflammatory activity in C57BL/6 mouse model of LPS-induced acute lung injury assessed as reduction of LY-6G neutrophil level in lung tissue at 10 mg/kg, ip administered daily for one week prior to LPS challenge and measured after 6 hrs by hematoxylin staining-based immunohistochemistry method. Format: functional, organism-based. In short, it runs like this: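 Lungs came from C57BL/6 mice dosed at 10 mg/kg i.p. daily for one week, then given intratracheal LPS 5 mg/kg and harvested at 6 h. Tissue was paraffin-embedded and cut into 5 µm sections. Antigen retrieval used microwaving in 0.01 mol/L citrate (pH 6.0), then 3% H2O2 in methanol for 30 min. Sections took LY-6G or F4/80 primary antibody overnight at 4 °C, secondary at 1:200, DAB development and hematoxylin counterstain.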

Data set [11] relates to RAW264.7. Nature of the data set: Inhibition of MAPK/NFkappaB signaling in ICR mouse RAW264.7 cells assessed as reduction in LPS-induced VCAM1 mRNA expression pretreated for 0.5 hrs followed by LPS challenge and measured after 40 mins by TRIZOL reagent-based RT-qPCR analysis. Format: cell-based. Put shortly:
as §3

Data set [12] relates to RAW264.7. In words: Inhibition of MAPK/NFkappaB in ICR mouse RAW264.7 cells assessed as reduction in LPS-induced IL6 production at 10 uM pretreated for 0.5 hrs followed by LPS challenge and measured after 24 hrs by ELISA relative to control. The format is cell-based.
Data set [13] is described as follows: MRT (0 to infinity) in Sprague-Dawley rat at 50 mg/kg, po by UHPLC-MS/MS analysis. The format is ADME, organism-based. The note with it: in vivo. Put shortly:
(§5)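 Male Sprague-Dawley rats (250 ± 20 g) fasted overnight with free access to water, n = 5 per route. Intravenous dose was 5 mg/kg; the intragastric dose is printed as 20 mg/kg in the methods and 50 mg/kg in the table. Tail blood was taken at 0.083, 0.25, 0.5, 1, 2, 4, 6, 9, 12 and 24 h. Samples were centrifuged (12000 rpm, 10 min), deproteinized with 2 volumes of acetonitrile, re-centrifuged and quantified by UHPLC-MS/MS.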

The nature of data set [14]: Apparent volume of distribution during terminal phase in Sprague-Dawley rat at 5 mg/kg, iv by UHPLC-MS/MS analysis. Format: ADME, organism-based. As to conditions: in vivo. In short, it runs like this: as §5
The nature of data set [15]: AUC (0 to infinity) in Sprague-Dawley rat at 5 mg/kg, iv by UHPLC-MS/MS analysis. Details: dose 5 mg/kg, route intravenous, time infinity. As to conditions: in vivo. The format is ADME, organism-based. Put shortly: as §5
The nature of data set [16]: Cmax in Sprague-Dawley rat at 50 mg/kg, po by UHPLC-MS/MS analysis. Details: dose 50 mg/kg, route oral. The note with it: in vivo. The format is ADME, organism-based. Put shortly: as §5
Data set [17] in a line: AUC (0 to t) in Sprague-Dawley rat at 5 mg/kg, iv by UHPLC-MS/MS analysis. Format: ADME, organism-based. As to conditions: in vivo. Put shortly: as §5

Structures are written as SMILES. Calls of active or inactive are those of the source. No cut-off for these calls is given here.

Chain of Transcription factor p65 (Mus musculus) (Q04207 whole entry): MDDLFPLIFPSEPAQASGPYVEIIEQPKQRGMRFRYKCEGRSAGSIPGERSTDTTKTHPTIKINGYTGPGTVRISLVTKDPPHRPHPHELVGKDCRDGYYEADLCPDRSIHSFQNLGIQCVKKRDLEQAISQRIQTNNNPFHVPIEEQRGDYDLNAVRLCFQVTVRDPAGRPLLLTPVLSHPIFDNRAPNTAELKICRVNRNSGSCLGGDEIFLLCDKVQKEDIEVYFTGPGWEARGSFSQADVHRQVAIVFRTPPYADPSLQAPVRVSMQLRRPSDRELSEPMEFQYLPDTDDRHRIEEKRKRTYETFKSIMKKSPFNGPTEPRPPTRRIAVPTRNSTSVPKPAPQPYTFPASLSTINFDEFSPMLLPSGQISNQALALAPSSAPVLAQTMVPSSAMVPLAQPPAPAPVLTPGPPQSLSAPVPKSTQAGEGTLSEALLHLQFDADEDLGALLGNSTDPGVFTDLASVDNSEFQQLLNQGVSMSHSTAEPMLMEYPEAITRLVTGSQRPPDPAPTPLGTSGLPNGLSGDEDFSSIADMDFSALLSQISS

`COc1cc(/C=C/C(=O)N2CCC/C(=C\c3cc(OC)c(OC)c(OC)c3)C2=O)ccc1O`: the result in the data set on Mus musculus [1], with Mus musculus [3], with Mus musculus [5], with Mus musculus [6], with Mus musculus [8] and with Mus musculus [10] was Active. Moreover, the inhibition entry (in [2]; in the data set with RAW264.7 [4]; in the data set on RAW264.7 [7]; in data set [9]; with RAW264.7 [11]) was “Active” in each case. Besides, the inhibition with RAW264.7 [12] was in the range of 99.3 to 99.7%.

For the molecule `COc1cc(/C=C/C(=O)N2CCC/C(=C\c3cc(OC)c(OC)c(OC)c3)C2=O)ccc1OC(C)=O`, the outcome with Mus musculus [1], with Mus musculus [3], with Mus musculus [6], with Mus musculus [8] and in the data set on Mus musculus [10] was Active. Also, the inhibition entry (in data set [2]; in the data set with RAW264.7 [4]; in the data set with RAW264.7 [7]; in data set [9]; with RAW264.7 [11]) was “Active” in each case. In addition, in [13], the MRT inf was 12.3 h. For the same molecule, the Vz/F in data set [14] amounted to 59.5 L/kg. The molecule also registered an AUC in data set [15] of 122.4 ng·h/mL. The molecule also yielded a Cmax in data set [16] of 113 ng/mL. This molecule also had an AUC(0-t) in [17] of 34.4 ng·h/mL. Moreover, the inhibition in the data set with RAW264.7 [12] fell in the range of 99.3 to 99.7%.
